The source made the active and inactive calls.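 The calls were made as follows, unless noted: active = a full or partial loss of lipid-probe fluorescence in the fish gall bladder, intestine or both, judged by eye; inactive = no fluorescence loss, or compound toxic to the fish.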
biological target: Alpha-2C adrenergic receptor (Homo sapiens) (UniProt P18825); assay: compounds altering alpha2C-coupled GIRK flux – cell-based, HEK293 alpha2C/GIRK1/2, thallium flux, primary screen (AID 624;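 active = fluorescence slope after compound addition differing from the mean of all screened samples at 99.7% confidence, in either direction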;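 also: slope of fluorescence ratio to pre-addition baseline per second over 15 to 24 s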); conditions: thallium flux BTC fluorescence, at 10 µM, actives lie on both sides
Sequence (P18825 whole entry, looked up): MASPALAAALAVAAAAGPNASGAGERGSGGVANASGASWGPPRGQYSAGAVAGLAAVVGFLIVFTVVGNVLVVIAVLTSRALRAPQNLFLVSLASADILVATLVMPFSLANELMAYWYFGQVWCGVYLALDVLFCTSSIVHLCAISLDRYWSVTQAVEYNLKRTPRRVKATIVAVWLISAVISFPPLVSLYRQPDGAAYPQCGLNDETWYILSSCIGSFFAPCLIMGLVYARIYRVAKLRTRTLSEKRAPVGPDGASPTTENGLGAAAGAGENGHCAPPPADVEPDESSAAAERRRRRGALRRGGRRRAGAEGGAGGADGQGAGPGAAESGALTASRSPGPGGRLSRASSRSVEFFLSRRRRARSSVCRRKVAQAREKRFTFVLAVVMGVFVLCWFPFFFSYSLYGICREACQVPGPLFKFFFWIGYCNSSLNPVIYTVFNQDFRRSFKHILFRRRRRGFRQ

Row | SMILES | slope
1 | Cc1cc(C)nc(SCc2nnc(SCC(=O)Nc3ncc(C)s3)n2Cc2ccco2)n1 | 0.00544 (inactive)
2 | COc1cccc(C2C(C(=O)c3cccs3)=C(O)C(=O)N2CCCn2ccnc2)c1OC (stereo not given) | 0.0053 (inactive)
3 | COc1cc(C(=O)N(C)c2nnc(-c3cccnc3)s2)cc(OC)c1OC | 0.00473 (inactive)
4 | CC(=O)Nc1nnc(SCC(=O)NCC2CCCO2)s1 (stereo not given) | 0.00542 (inactive)
5 | O=C(CSc1nc2cc(S(=O)(=O)N3CCOCC3)ccc2o1)NC1CCCc2ccccc21 (stereo not given) | 0.00378 (inactive)
6 | O=C(NCCN1CCOCC1)c1ccc(CS(=O)(=O)Cc2ccccc2F)o1 | 0.00503 (inactive)
7 | CCOC(=O)c1c(C)oc2ccc(NS(=O)(=O)c3ccc4c5c(cccc35)C(=O)N4)cc12 | 0.00563 (inactive)
8 | COC(=O)CCn1nnc(-c2ccc(C)cc2)n1 | 0.00816 (inactive)
9 | O=C(Nc1ccc(NC(=O)C2CC2)cn1)c1ccccc1Cl | 0.00552 (inactive)
10 | COc1ccc(NC(=O)CC2CCCCC2)cc1OC | 0.00718 (inactive)
11 | CC1(C)CC2CC(C)(CN2S(=O)(=O)c2ccc(N)cc2)C1 (stereo not given) | 0.00585 (inactive)
12 | COc1cc(C(=O)NCC(=O)OCC(=O)c2ccc[nH]2)cc(OC)c1OC | 0.00501 (inactive)
13 | C=CCSc1nnc(-c2ccc(Cl)cc2Cl)o1 | 0.00563 (inactive)
14 | COc1cc(CC(=O)Oc2ccc3c(c2)OCO3)cc(OC)c1OC | 0.00391 (inactive)
15 | C(=N\n1cnnc1)/c1cccc(OCCOc2ccccc2)c1 | 0.00586 (inactive)
16 | CCN(CC)C(c1ccc(C)cc1)c1nnnn1C1CCCCC1 (stereo not given) | 0.00367 (inactive)
17 | CCOC(=O)Nc1ccc2c(c1)N(C(=O)CCN1CCOCC1)c1ccccc1S2 | 0.00608 (inactive)
18 | Cc1cc(=O)c2n(Cc3ccccc3Cl)nc[n+]2[nH]1 | 0.00447 (inactive)
19 | CC12CN3CCN(CC(C3)C1(O)CN1CCCCC1)C2 (stereo not given) | 0.00521 (inactive)
20 | Cc1cc(C)n(C(C)n2nc(C)cc2C)n1 | 0.00585 (inactive)

Row | SMILES | slope
21 | COC(=O)CSc1nnc(CSc2nc(C)cc(C)n2)n1Cc1ccco1 | 0.00459 (inactive)
22 | Cc1cc(NC(=O)CSc2nc(C3CCCCC3)nc3ccccc23)no1 | 0.00411 (inactive)
23 | Cc1cccc(C)c1NC(=O)COC(=O)c1nonc1N | 0.0052 (inactive)
24 | CCn1c(=N)n(CC(=O)c2ccco2)c2ccccc21 | 0.00452 (inactive)
25 | C=C(C)Cn1c(CCCNC(=O)C(C)(C)C)nc2ccccc21 | 0.00533 (inactive)
26 | Cc1cn(C2CC3OCC3O2)c(=O)[nH]c1=O (stereo not given) | 0.00591 (inactive)
27 | CC(=O)Nc1ccc(Cc2ccncc2)cc1 | 0.00486 (inactive)
28 | O=C(Nc1ccon1)c1cccc(S(=O)(=O)N2CCCC2)c1 | 0.00556 (inactive)
29 | CCOC(=O)c1sc(NC(=O)CSc2ncn(-c3ccccc3)n2)nc1C | 0.00535 (inactive)
30 | O=C(Nc1ccccc1)N(CCCN1CCOCC1)Cc1cc2cc3c(cc2[nH]c1=O)OCCO3 | 0.00525 (inactive)
31 | COCC(=O)n1nc(NCc2ccc(OC)cc2)nc1NCc1ccc(OC)cc1 | 0.00518 (inactive)
32 | Cc1ccc(S(=O)(=O)N2CCN(C(=O)N3CCOCC3)C2c2ccc(N(C)C)cc2)cc1 (stereo not given) | 0.00452 (inactive)
33 | COc1cccc2c(=O)cc(C)n(CC(=O)Nc3ccc(C)c(C)c3)c12 | 0.00483 (inactive)
34 | O=C(NCc1cccnc1)c1cccc(C(F)(F)F)c1 | 0.00523 (inactive)
35 | COc1ccc(C(=O)Nc2ccc(Cl)c(Cl)c2)c(OC)n1 | 0.00581 (inactive)
36 | COc1cc(C(=O)OCc2cc3ccccc3[nH]c2=O)cc(OC)c1OC | 0.00585 (inactive)
37 | COc1cc(C)c(Br)cc1S(=O)(=O)N1CCOCC1 | 0.00698 (inactive)
38 | FC(F)Oc1cccc2cccnc12 | 0.00451 (inactive)
39 | Cc1ccc(OCC2Cn3c(nc4c3c(=O)n(C)c(=O)n4C)O2)cc1 (stereo not given) | 0.00486 (inactive)
40 | Cc1cnc(C(=O)Nc2ccccc2-n2cccc2)cn1 | 0.00535 (inactive)

tested on: not listed separately; assay: inhibitors of larval lipid processing in zebrafish, primary screen, whole organism, PED6 fluorescence, gall bladder and intestine (AID 686); conditions: Zebrafish larvae PED6 lipid processing, fluorescence scoring; screened at 20 µM (by protocol);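 also: larvae 5 to 7 days old with five fish per well; signal comes from phospholipase A2 cleavage of quenched PED6 carried via bile; overnight exposure to compound and PED6 before scoring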
Outline: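 System: live zebrafish larvae aged 5-7 days, whole organism; measure: graded gall bladder and intestinal fluorescence inhibition per well; incubation: overnight exposure; reagent: ingested quenched lipid PED6 at 100 nM; signal: By-eye fluorescence microscopy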

Row | SMILES | outcome
41 | Cc1cc(C)nc(SCc2nnc(SCC(=O)Nc3ncc(C)s3)n2Cc2ccco2)n1 | inactive
42 | COc1cccc(C2C(C(=O)c3cccs3)=C(O)C(=O)N2CCCn2ccnc2)c1OC (stereo not given) | inactive
43 | COc1cc(C(=O)N(C)c2nnc(-c3cccnc3)s2)cc(OC)c1OC | inactive
44 | CC(=O)Nc1nnc(SCC(=O)NCC2CCCO2)s1 (stereo not given) | inactive
45 | O=C(CSc1nc2cc(S(=O)(=O)N3CCOCC3)ccc2o1)NC1CCCc2ccccc21 (stereo not given) | inactive
46 | O=C(NCCN1CCOCC1)c1ccc(CS(=O)(=O)Cc2ccccc2F)o1 | inactive
47 | CCOC(=O)c1c(C)oc2ccc(NS(=O)(=O)c3ccc4c5c(cccc35)C(=O)N4)cc12 | inactive
48 | COC(=O)CCn1nnc(-c2ccc(C)cc2)n1 | inactive
49 | O=C(Nc1ccc(NC(=O)C2CC2)cn1)c1ccccc1Cl | inactive
50 | COc1ccc(NC(=O)CC2CCCCC2)cc1OC | inactive
51 | CC1(C)CC2CC(C)(CN2S(=O)(=O)c2ccc(N)cc2)C1 (stereo not given) | inactive
52 | COc1cc(C(=O)NCC(=O)OCC(=O)c2ccc[nH]2)cc(OC)c1OC | inactive
53 | C=CCSc1nnc(-c2ccc(Cl)cc2Cl)o1 | inactive
54 | COc1cc(CC(=O)Oc2ccc3c(c2)OCO3)cc(OC)c1OC | inactive
55 | C(=N\n1cnnc1)/c1cccc(OCCOc2ccccc2)c1 | inactive
56 | CCN(CC)C(c1ccc(C)cc1)c1nnnn1C1CCCCC1 (stereo not given) | inactive
57 | CCOC(=O)Nc1ccc2c(c1)N(C(=O)CCN1CCOCC1)c1ccccc1S2 | inactive
58 | Cc1cc(=O)c2n(Cc3ccccc3Cl)nc[n+]2[nH]1 | inactive
59 | CC12CN3CCN(CC(C3)C1(O)CN1CCCCC1)C2 (stereo not given) | inactive
60 | Cc1cc(C)n(C(C)n2nc(C)cc2C)n1 | inactive

Row | SMILES | outcome
61 | COC(=O)CSc1nnc(CSc2nc(C)cc(C)n2)n1Cc1ccco1 | inactive
62 | Cc1cc(NC(=O)CSc2nc(C3CCCCC3)nc3ccccc23)no1 | inactive
63 | Cc1cccc(C)c1NC(=O)COC(=O)c1nonc1N | inactive
64 | CCn1c(=N)n(CC(=O)c2ccco2)c2ccccc21 | inactive
65 | C=C(C)Cn1c(CCCNC(=O)C(C)(C)C)nc2ccccc21 | inactive
66 | Cc1cn(C2CC3OCC3O2)c(=O)[nH]c1=O (stereo not given) | inactive
67 | CC(=O)Nc1ccc(Cc2ccncc2)cc1 | inactive
68 | O=C(Nc1ccon1)c1cccc(S(=O)(=O)N2CCCC2)c1 | inactive
69 | CCOC(=O)c1sc(NC(=O)CSc2ncn(-c3ccccc3)n2)nc1C | inactive
70 | O=C(Nc1ccccc1)N(CCCN1CCOCC1)Cc1cc2cc3c(cc2[nH]c1=O)OCCO3 | inactive
71 | COCC(=O)n1nc(NCc2ccc(OC)cc2)nc1NCc1ccc(OC)cc1 | inactive
72 | Cc1ccc(S(=O)(=O)N2CCN(C(=O)N3CCOCC3)C2c2ccc(N(C)C)cc2)cc1 (stereo not given) | inactive
73 | COc1cccc2c(=O)cc(C)n(CC(=O)Nc3ccc(C)c(C)c3)c12 | inactive
74 | O=C(NCc1cccnc1)c1cccc(C(F)(F)F)c1 | inactive
75 | COc1ccc(C(=O)Nc2ccc(Cl)c(Cl)c2)c(OC)n1 | inactive
76 | COc1cc(C(=O)OCc2cc3ccccc3[nH]c2=O)cc(OC)c1OC | inactive
77 | COc1cc(C)c(Br)cc1S(=O)(=O)N1CCOCC1 | inactive
78 | FC(F)Oc1cccc2cccnc12 | inactive
79 | Cc1ccc(OCC2Cn3c(nc4c3c(=O)n(C)c(=O)n4C)O2)cc1 (stereo not given) | inactive
80 | Cc1cnc(C(=O)Nc2ccccc2-n2cccc2)cn1 | inactive

Source: PubChem BioAssay
